OX1R antag-1 – blocks the human orexin 1 receptor. O43613. CHO/OX1R cells, Fluo-8 calcium fluorescence, orexin A. inhibition, % at 5 µM. hit rate 0.43% among 330,000. AID 434989;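 active means inhibition above its plate's threshold, mean inhibition of all tested compounds on the plate plus 3 SD, cut at about 37% in these data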;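 further: 0% = orexin A challenge wells and 100% = SB-334867-A antagonist wells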
Target sequence (O43613 whole entry, looked up): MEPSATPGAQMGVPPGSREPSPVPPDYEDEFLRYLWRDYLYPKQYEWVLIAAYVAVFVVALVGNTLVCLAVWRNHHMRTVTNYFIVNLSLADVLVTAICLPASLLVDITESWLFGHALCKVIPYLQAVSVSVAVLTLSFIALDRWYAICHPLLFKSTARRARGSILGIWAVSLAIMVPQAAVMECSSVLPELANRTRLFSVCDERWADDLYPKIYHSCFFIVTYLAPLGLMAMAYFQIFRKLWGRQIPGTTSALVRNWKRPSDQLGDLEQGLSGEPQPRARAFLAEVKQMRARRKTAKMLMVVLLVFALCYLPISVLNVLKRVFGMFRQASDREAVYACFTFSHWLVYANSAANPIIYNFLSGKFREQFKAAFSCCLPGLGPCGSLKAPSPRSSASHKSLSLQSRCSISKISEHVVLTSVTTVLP
OX1R antag-2 – blocks the human orexin 1 receptor; O43613; OX1R-expressing cells, FRET antagonist read-out; inhibition, % at 6.6 µM; hit rate 1.8% among 330,000; AID 485270; in the data active means inhibition mostly above about 38%, no sharp cut-off; inactive means mostly below about 40%;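 further: 0% = agonist challenge alone and 100% = reference antagonist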
CHO parental Ca – counter-screen: ATP calcium response change in parental CHO cells | inhibition, % at 5.6 µM | AID 463079 | hit rate 0.63% among 330,000 | parental CHO-K1, ATP-induced calcium, Fluo-8 fluorescence;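 active means inhibition above that plate's mean sample inhibition plus 3 SD, cut at about 26% in these data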;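 further: 0% = ATP-challenged DMSO wells and 100% = DMSO wells without ATP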
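Assay system: untransfected parental CHO cell line. Also added: ATP agonist challenge. Dosing: one dose, 5.6 µM nominal. Measured by: Fluo-8 fluorescence. Read-out: % inhibition. Benchmarks: ATP wells versus no-ATP DMSO wells. Repeats: no replicates.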
GPR7 antag – blocks human GPR7 receptor signaling | inhibition, % at 4.4 µM | GPR7-expressing cells, fluorescence antagonist assay | hit rate 1.1% among 290,000 | AID 1861; in the data active means inhibition above about 16%, passing the limit was not always enough;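 further: cells stimulated with the agonist NPW; 0% = agonist with vehicle and 100% = vehicle without agonist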
GalR3 antag – human GalR3 antagonism. O60755. HEK293 GalR3-CNG cAMP membrane potential fluorescence; galR3 body fused to GalR1 C-terminus. inhibition, % at 3 µM. hit rate 0.44% among 360,000. AID 651719;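 active means inhibition above the screen-wide average plus 3 SD, cut at about 13% in these data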;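 further: forskolin and galanin both at EC90 stimulate the cells; cAMP rise reported by CNG channel membrane potential dye signal; 0% = forskolin plus galanin with DMSO and 100% = forskolin alone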
Target sequence (O60755 1-299 limits assumed): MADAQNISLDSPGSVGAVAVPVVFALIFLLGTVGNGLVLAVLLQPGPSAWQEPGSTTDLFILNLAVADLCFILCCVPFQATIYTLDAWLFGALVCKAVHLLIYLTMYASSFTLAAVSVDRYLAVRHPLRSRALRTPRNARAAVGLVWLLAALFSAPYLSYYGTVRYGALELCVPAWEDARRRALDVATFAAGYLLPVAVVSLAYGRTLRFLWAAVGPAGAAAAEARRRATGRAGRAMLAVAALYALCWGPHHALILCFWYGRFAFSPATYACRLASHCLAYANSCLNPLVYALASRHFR
OX1R HTRF conf – OX1R (human) antagonism, HTRF confirmed. shares compounds with OX1R antag-2. OX1R-expressing cells, HTRF antagonist assay. inhibition, % at 6.6 µM. hit rate 49% among 1,800. AID 492964; in the data active means inhibition above about 55%;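 further: CHO cells expressing OX1R stimulated with orexin A at about EC80; 0% = agonist challenge alone and 100% = reference antagonist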
CHO-K1 HTRF – signal in parental CHO-K1 cells, OX1R antagonist counter-screen; shares compounds with OX1R antag-2; HTRF counterscreen; inhibition, % at 6.6 µM; hit rate 48% among 1,800; AID 493232; in the data active means inhibition above about 17%;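 further: 0% = agonist challenge with vehicle and 100% = vehicle alone without agonist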
GalR3 conf – GalR3 (human) antagonism, confirmation. shares compounds with GalR3 antag. HEK293 GalR3 CNG cAMP biosensor, membrane potential fluorescence; galR3 fused to GalR1 carboxy tail; challenged with forskolin and galanin at EC90. inhibition, % at 3 µM. hit rate 59% among 1,600. AID 652245;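 active means inhibition above the primary screen's cutoff, the mean inhibition of all screened compounds plus 3 SD, cut at about 13% in these data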;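 further: 0% = forskolin plus galanin and 100% = forskolin alone with DMSO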
CNG parental – acts as nonspecific agonist in parental HEK-CNG cells. shares compounds with GalR3 antag. HEK293-CNG parental cells, cAMP membrane potential fluorescence; normalised: DMSO wells 0%, forskolin wells 100%. activation, % at 3 µM. hit rate 10% among 1,600. AID 652268; in the data active means activation above about 1.3%
* hit, by the source's call; nt = no result given. Shown are actives, neighbours in structure and some others; about 3.1% of the full set was active somewhere.

SMILES	OX1R antag-1	OX1R antag-2	CHO parental Ca	GPR7 antag	GalR3 antag	GalR3 conf	CNG parental	others
COC(=O)[C@@H](N[C@H](/C=C/c1ccccc1)[C@@H](O)Cc1ccccc1)C(C)C	nt	nt	nt	nt	-7.0	nt	nt
COc1cc(/C=N/NC(=O)c2cccc([N+](=O)[O-])c2)cc(OC)c1O	-0.6	38.9	-4.5	-1.0	2.4	nt	nt
CC(C)Cn1c(SCC(=O)N2CCc3ccccc3C2)nc2cc(Cl)ccc2c1=O	-29.4	29.4	-26.6	-2.6	1.7	nt	nt
COC(=O)c1ccc(NC(=O)C(=O)c2cccn2C)cc1	-27.5	19.9	-11.0	-9.8	nt	0.5	0.0
O=C1c2cc([N+](=O)[O-])cc3cc([N+](=O)[O-])cc(c23)C(=O)N1c1ccccn1	-25.1	82.2*	-6.6	-5.2	nt	-2.3	0.6	OX1R HTRF conf=73.3*;CHO-K1 HTRF=113.7*
O=c1[nH]c2cc(NCCO)c([N+](=O)[O-])cc2[nH]1	-3.0	166.4*	-0.5	-11.5	20.9*	33.0*	2.8*	OX1R HTRF conf=66.2*;CHO-K1 HTRF=87.7*
S=C(NCCCN1CCOCC1)N1CCN(c2nc(-c3ccccc3)cs2)CC1	-9.7	4.8	-0.3	8.7	-5.0	nt	nt
Cc1cnc(CNC(=O)c2csc(COCCO)n2)cn1	nt	nt	nt	nt	-4.5	nt	nt
Fc1ccc(NC(=S)NC2CCN(Cc3ccccc3)CC2)cc1	-13.2	14.5	-5.0	3.7	-7.1	nt	nt
Clc1cc(Cl)cc(CN2CCN(c3ncc(Cc4ccccc4)cn3)CC2)c1	nt	nt	nt	nt	-7.0	nt	nt
CC(C)CCN1C(=O)c2ccc(C(=O)Nc3ccc(Br)cc3C(=O)O)cc2C1=O	2.5	-0.8	-4.6	0.2	-6.0	nt	nt
COc1ccc(C(=O)N/N=C/c2cc3ccccc3[nH]c2=O)cc1	-18.2	44.8	0.1	-1.1	nt	60.2*	-0.2
CN(CC(=O)Nc1ccccc1Cl)C(=O)COC(=O)/C=C/c1cccc(C(F)(F)F)c1	-35.1	4.9	-24.5	nt	-3.0	nt	nt
CCCCN(C)C(=O)c1ccc2c(c1)S(=O)(=O)c1ccccc1C2=O	-20.2	61.5	-5.8	1.6	0.4	nt	nt
O=C(NCc1ccccn1)C(=O)NCC1OCCCN1S(=O)(=O)c1cc(F)ccc1F (configuration not stated)	-8.9	24.7	-2.5	-5.5	0.4	nt	nt
O=C(Nc1ccncc1)c1ccc(-c2ccccc2)cc1	47.0*	46.3	58.3*	2.5	nt	56.3*	-0.5
O=C(Nc1ccc(Br)c2ccccc12)c1ccc2ccccc2c1O	-16.6	41.4*	26.1	12.5	78.3*	89.6*	-0.1
CCOc1ccccc1NC(=O)Nn1cnnc1	-13.8	-5.0	-3.6	-7.4	-1.9	nt	nt
CC(C)N1CC(C(=O)Nc2ccc(Cl)cc2Cl)CC1=O (configuration not stated)	nt	nt	nt	nt	-3.9	nt	nt
O=Cc1ccccc1-n1cccn1	-10.7	0.2	-6.9	1.4	-5.5	nt	nt
S=C(Nc1cccc(Cl)c1Cl)NC1CCN(Cc2ccccc2)CC1	nt	nt	nt	-0.3	-6.0	nt	nt
CCOCCCNC(=S)N1CCN(c2nc(-c3ccc(F)cc3)cs2)CC1	9.1	6.2	13.8	12.3	36.8*	88.0*	-1.0
Cc1ccc(S(=O)(=O)NN2C(=O)c3ccccc3NC2c2ccccn2)cc1 (configuration not stated)	-30.7	29.2	-23.7	4.3	14.0*	-1.2	0.0
COc1ccc(OCC(O)Cn2c(=N)n(CCN3CCOCC3)c3ccccc32)cc1 (configuration not stated)	-34.3	29.3	-4.1	-8.7	-5.4	nt	nt
NC(=O)c1sc(=S)n2c1[nH]c(=O)c1sccc12	0.2	-1.9	6.5	-16.9	67.0*	-3.2	0.8
SMILES	OX1R antag-1	OX1R antag-2	CHO parental Ca	GPR7 antag	GalR3 antag	GalR3 conf	CNG parental	others
CCOC(=O)c1cc2[nH]c3ccccc3c2[n+](-c2ccc([N+](=O)[O-])cc2)c1N	-0.9	137.6*	-13.5	-0.4	-2.7	nt	nt	OX1R HTRF conf=57.0*;CHO-K1 HTRF=69.0*
COc1ccc(/C=C2\OC(=O)c3c(OC)cccc32)cc1OC	-16.8	78.5*	-17.0	-6.4	61.7*	20.4*	0.4	OX1R HTRF conf=66.0*;CHO-K1 HTRF=3.1
CCOc1ccc(-c2nnc3sc(COc4ccccc4)nn23)cc1	-28.9	8.7	-11.0	-2.6	-5.6	nt	nt
C[C@@H]1CN([C@@H](C)CO)C(=O)CCCn2cc(nn2)CO[C@H]1CN(C)C(=O)c1ccncc1	nt	nt	nt	nt	-0.2	nt	nt
COc1ccc(-c2cc(-c3n[nH]c(=S)n3-c3cccc4ccccc34)[nH]n2)cc1	-35.8	5.6	-19.3	-17.2	52.5*	48.8*	0.5
Cc1cc2c(ccc3c2no[n+]3[O-])nn1	-9.7	166.3*	-6.4	-3.8	13.7*	13.2*	0.1	OX1R HTRF conf=50.9;CHO-K1 HTRF=75.8*
COc1cccc(C(=O)N(Cc2nc(-c3cccc(C)c3)no2)C(C)C)c1OC	11.4	81.0*	-12.6	-12.2	-0.9	nt	nt	OX1R HTRF conf=68.6*;CHO-K1 HTRF=-9.1
Cc1sc2ncnc(NCC(O)c3ccccc3)c2c1C (configuration not stated)	19.7	27.9	43.2*	2.2	38.3*	25.2*	0.9
COC(=O)C1=C(C)N(C)C(=NCc2cc(OC)c(OC)c(OC)c2)NC1c1cccc(F)c1 (configuration not stated)	nt	nt	nt	nt	-0.6	nt	nt
COc1ccc(-c2c3c(cc4ncn(Cc5ccccc5)c24)COC3=O)cc1	-17.2	10.3	-15.9	nt	27.3*	52.1*	0.4
Cc1nc(-c2ccc(C(=O)Nc3cccc(Br)c3)cc2)cs1	10.8	88.5*	-3.4	11.5	98.0*	101.9*	-0.3	OX1R HTRF conf=53.8;CHO-K1 HTRF=3.9
C=CCNC(=O)/C(=C/c1cn(-c2ccccc2)nc1-c1cccc([N+](=O)[O-])c1)NC(=O)c1ccccc1	-16.1	7.7	-21.9	-6.2	15.9*	7.8	0.4
Cc1ccc(-n2nc(C)c(/C=N/n3c(C)n[nH]c3=S)c2Cl)cc1	-7.3	-3.1	-18.0	-1.9	nt	10.8	0.7
C[C@H](CO)N1C[C@H](C)[C@H](CN(C)C(=O)Nc2cccc(F)c2)OCc2cnnn2CCCC1=O	nt	nt	nt	nt	-5.6	nt	nt
Fc1cccc(-c2nnn3c2nc(Cl)c2ccccc23)c1	nt	nt	nt	2.5	14.0*	6.4	3.8*
O=C(O)c1ccccc1NS(=O)(=O)c1cccc(-n2sc3ccccc3c2=O)c1	nt	nt	nt	-7.7	33.2*	23.3*	-0.1
Cc1cccc(NC(=S)NCc2ccccn2)c1	9.6	15.4	0.7	-15.4	3.4	nt	nt

High-throughput results: PubChem BioAssay, The Scripps Research Institute Molecular Screening Center
